Screening data (PubChem BioAssay)
Rows were chosen to be rich in hits. Some 1.6% of all compounds tested hit in one or more screens of this group.
Vif inh: blocks HIV Vif function | HEK293T cells, Vif self-association by quenched fluorescence, imaging, 24 h | actives 0.35% (n = 340,000) | AID 602346 | inhibition, % at 7.49 µM; in the data active = inhibition above about 50%, passing the limit was not always enough
SR-BI DiI-HDL act: SR-BI HDL lipid transfer activation; CHO ldlA[mSR-BI] cells, DiI-HDL uptake fluorescence, 3 h; 100 = double the neutral-control signal; activation, % at 12.5 µM; actives 0.096% (n = 320,000); AID 504775;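 active = mean replicate activation of at least 60% and every replicate at or above 60%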;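 note: 0% = median plate neutral-control signal and 100% = twice that signal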
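material = CHO ldlA[mSR-BI] cells | medium = Ham's F12 with 0.5% BSA, HEPES 25 mM, pH 7.4 | reagent = fluorescent DiI-HDL, 10 µg/mL final | compound dosing = single-point compound dose | incubation = 3 h, 37 °C | measured by = bottom-read fluorescence, 550/595 nm | measure = HDL uptake via cellular fluorescence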
SR-BI DiI inh: blocks mouse SR-BI lipid uptake from DiI-HDL; Q61009; ldlA[mSR-BI] CHO cells, DiI-HDL uptake fluorescence, 3 h; inhibition, % at 12.5 µM; actives 0.96% (n = 320,000);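 active = mean replicate inhibition of at least 70% and a set share of replicates each scoring 70 or more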;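 note: 0% = median of neutral control wells and 100% = median of positive control wells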
Target sequence (Q61009 whole entry, looked up): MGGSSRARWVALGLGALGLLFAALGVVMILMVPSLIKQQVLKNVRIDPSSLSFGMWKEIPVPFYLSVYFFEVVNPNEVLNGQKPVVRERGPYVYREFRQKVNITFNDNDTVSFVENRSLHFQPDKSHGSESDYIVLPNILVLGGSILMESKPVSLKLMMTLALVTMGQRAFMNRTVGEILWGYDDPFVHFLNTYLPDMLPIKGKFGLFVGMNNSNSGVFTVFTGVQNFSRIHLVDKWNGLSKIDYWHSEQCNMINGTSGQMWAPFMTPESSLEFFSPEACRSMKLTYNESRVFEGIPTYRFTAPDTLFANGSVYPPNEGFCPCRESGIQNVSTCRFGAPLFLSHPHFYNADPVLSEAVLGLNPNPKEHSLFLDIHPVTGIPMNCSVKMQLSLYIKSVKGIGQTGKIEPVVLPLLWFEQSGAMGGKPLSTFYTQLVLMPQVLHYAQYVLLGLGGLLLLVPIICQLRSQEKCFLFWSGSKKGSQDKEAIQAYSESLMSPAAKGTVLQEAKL
H9c2 TAG inh: inhibitors of triacylglycerol accumulation; H9c2 cells, Nile Red lipid (TAG) fluorescence; cells loaded with 200 µM oleic acid; inhibition, % at 12.5 µM; actives 0.66% (n = 230,000);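 active = pattern-corrected inhibition of lipid staining of at least 50% with the nuclear-stain viability signal not falling by more than 50%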;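 note: 0% = DMSO wells and 100% = triacsin C control wells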
A1 inh: inhibitors of the anti-apoptotic protein A1, read as caspase activation. AID 2462. actives 0.066% (n = 330,000). caspase activation, % (test concentration not listed). MEF A1-2A-BIM cells, Caspase-Glo 3/7 luminescence, 3 h; percent of clofoctol response, vehicle zero;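 active = over half of replicate activation scores above 10%, or exactly half above 10 with the replicate mean above 10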
Numbers without * were called inactive; nt = not tested or not shown.

SMILES	Vif inh	SR-BI DiI-HDL act	SR-BI DiI inh	H9c2 TAG inh	A1 inh
O=C(N/N=C/c1cc([N+](=O)[O-])ccc1O)C12CC3CC(CC(C3)C1)C2	-11.7	-135.7	135.7*	3.1	0.4
Cc1c(/C=N/Nc2nc3ccccc3[nH]2)c2ccccc2n1C	-6.1	-36.7	36.8	61.9*	-0.6
CCCCSc1nc2sc3c(c2c(=O)[nH]1)CC(C)(CC)OC3 (configuration not stated)	-2.2	10.1	-10.1	nt	1.8
CCn1c(/C=C/c2ccccc2)nc2ccccc2c1=O	0.7	-25.5	32.0	-19.3	0.4
COC(=O)c1[nH]c2cc(C)ccc2c1NC(=O)CN1CCOCC1	11.1	0.7	-0.7	6.8	0.2
O=C(CSc1ccc(F)cc1)NC(=O)c1ccccc1	10.4	nt	nt	-14.9	nt
O=C(N/N=C/c1ccc([N+](=O)[O-])o1)c1cc(-c2ccc(-c3ccccc3)cc2)nc2ccccc12	5.7	-118.5	118.5*	32.1	-0.4
COc1cc(C(=O)COC(=O)c2cc([N+](=O)[O-])ccc2N2CCOCC2)ccc1OC(F)F	-6.1	-84.5	84.5*	-3.5	-0.6
CCOc1ccc(C(=O)c2cc([N+](=O)[O-])ccc2N2CCOCC2)cc1	73.9*	-37.4	37.4	nt	1.5
Cc1cccc(NC(=O)/C(C#N)=C/c2cn(CC(=O)NCc3ccco3)c3ccccc23)c1	-2.6	-24.8	24.8	nt	52.6*
CCCN1CCN(CCCNC(=O)CCn2nc(-c3ccccc3)ccc2=O)CC1	-3.2	16.4	-16.4	-5.2	0.0
CC[C@H](C)[C@@H](CNC)NC[C@@H](Cc1ccc(O)cc1)NCC(C)(C)C	10.0	6.2	-6.2	4.3	-0.3
C[C@H](CO)N1C[C@H](C)[C@@H](CN(C)S(=O)(=O)c2ccccc2C#N)OCc2cn(nn2)CCCC1=O	0.9	nt	nt	-3.7	nt
Cc1ccc(Nc2nc(N)nc(-c3oc4ccccc4c3C)n2)cc1	27.6	-13.3	13.3	57.6*	0.9
Cc1cccc(COc2ccc(S(=O)(=O)N3CCOCC3)cc2[N+](=O)[O-])c1	-3.8	-30.3	30.3	-15.1	nt
CCOc1c(C(N)=O)c(-c2ccccc2)c2c(=O)[nH]c3ccccc3n12	31.7*	-32.5	32.5	1.9	-0.5
Cc1ccccc1N1CCN(C2CCCN(C(=O)c3noc4c3CCCC4)C2)CC1 (configuration not stated)	-0.1	-82.8	82.8*	10.7	0.6
CCOc1ccccc1N(C)C(=O)CCS(=O)(=O)c1ccc2c(c1)NC(=O)CO2	0.6	0.4	-0.4	nt	-0.4
COc1cc(C(=O)Nc2nnc(C3CC3)s2)ccc1OCc1c(C)noc1C	-1.9	-87.5	87.5*	-15.0	-0.4
CN(Cc1ccccc1F)C(=O)CN1CCN(S(=O)(=O)c2ccc3c(c2)OCCCO3)CC1	27.4	3.0	-3.0	-9.7	2.8
O=c1c2c(-c3ccccc3)csc2nc2c3ccccc3c(NCCN3CCOCC3)nn12	9.9	20.8	-20.8	100.5*	nt
O=C1CCC[C@@H]2Cc3nc4cc5c(cc4cc3[C@@H]3CCN1[C@H]23)OCO5	3.2	-2.8	2.8	26.8	nt
COc1ccccc1-c1cc(C(F)(F)F)nc(S(=O)(=O)CCCC(=O)N2CCCCC2C)n1 (configuration not stated)	nt	-20.4	20.4	67.0*	0.3
Oc1c(C(Nc2cccc(C(F)(F)F)c2)c2ccncc2)ccc2cccnc12 (configuration not stated)	-3.4	-14.9	14.9	96.0	-1.1
Fc1ccc(-c2cc3nc4c(c(N5CCOCC5)n3n2)CCCC4)cc1	1.3	-76.2	76.2*	nt	-0.9
SMILES	Vif inh	SR-BI DiI-HDL act	SR-BI DiI inh	H9c2 TAG inh	A1 inh
COc1ccc(S(=O)(=O)NNC(=O)Nc2ccc(F)cc2)cc1	0.7	nt	nt	0.0	-0.3
N/C(=N\c1nc2ccccc2o1)NC(=O)c1ccc(Cl)cc1	6.2	-26.7	26.7	nt	-0.1
CCN1C(=O)NC(c2ccccc2)C1=O (configuration not stated)	80.7*	-0.2	0.2	10.0	0.9
Cc1cccc(N2CCN(C(=O)C3CCN(c4ncnc5c4nc4n5CCCCC4)CC3)CC2)c1C	-6.8	-73.9	73.9*	nt	-0.5
CN(CC(=O)Nc1ccc(OC(F)(F)F)cc1)C(=O)/C=C/c1cc2c(cc1[N+](=O)[O-])OCO2	-2.0	-2.7	2.7	-7.7	-2.0
C=CCN1C(=O)c2ccc(C(=O)Nc3ccccn3)cc2C1=O	-12.9	12.8	-12.8	12.3	-1.0
O=S(=O)(Nc1cc2nc3ccccc3nc2n1Cc1ccccc1)c1ccc(Cl)cc1	nt	-14.1	14.1	nt	0.3
